A short description of test [1]: Cytotoxic activity against human tumor SW 13 cell line. Format: functional, cell-based. The method in brief: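 Maintained in Leibovitz medium with 10% FBS and penicillin/streptomycin. Colorimetric MTT assay: 10⁴ cells/well, compound at 0.01–100 µM final from 24 h after seeding, for 72 h. MTT for 4 h, then SDS in 0.01 N HCl for 18 h at 37 °C, absorbance at 550 nm. IC50 is the concentration halving absorbance versus control, from 6–8 wells in at least two independent runs.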

Test [2] can be described thus: Cytotoxic activity against human tumor Aro cell line. Format: functional, cell-based. The method in brief: (§1)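 DMEM with 10% heat-inactivated FBS and antibiotics used for culture. Cells plated at 10⁴/well; after 24 h, 72 h exposure to 0.01–100 µM (final) compound. Survival measured by MTT (4 h), SDS/HCl solubilisation for 18 h at 37 °C, absorbance at 550 nm. IC50 is the concentration giving 50% absorbance reduction versus untreated cells, from 6–8 wells across at least two experiments.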

Test [3] can be described thus: Cytotoxic activity against human tumor PT45 cell line. Format: functional, cell-based. As to conditions: PT-45. The method in brief:
(§2)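 Cells kept in RPMI with 10% heat-inactivated FBS and penicillin/streptomycin. MTT assay: 10⁴ cells/well seeded, exposed after 24 h to compound at 0.01–100 µM final for 72 h. MTT was added for 4 h, then SDS/HCl for 18 h at 37 °C, and absorbance read at 550 nm. IC50 is the concentration halving absorbance versus untreated cells, from 6–8 wells in at least two independent experiments.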

Test [4] deals with A 172. The test is described as follows: Cytotoxic activity against human tumor A-172 cell line. Format: functional, cell-based. The method in brief:
as §2

The nature of test [5]: Cytotoxic activity against human tumor C8305 cell line. Format: functional, cell-based. The method in brief:
as §2

For test [6], the system named is HT-29. The test can be described thus: Cytotoxic activity against human tumor HT-29 cell line. Format: functional, cell-based. The method in brief:
as §1

The test system of test [7] is MCF7. The test is described as follows: Cytotoxic activity against human tumor MCF-7 cell line. Format: functional, cell-based. The method in brief: as §1
A short description of test [8]: Cytotoxic activity against human tumor Hep 3B cell line. Format: functional. Conditions: Hep3B. The method in brief:
as §1

In test [9] the test system is HepG2. The test can be described thus: Cytotoxic activity against human tumor Hep G2 cell line. Format: functional, cell-based. The method in brief:
as §1

Test [10] relates to IGROV-1. The test is described as follows: Cytotoxic activity against human tumor Igrov-1 cell line. Format: functional, cell-based. The method in brief:
as §2

Test [11] deals with OVCAR-3. The test is described as follows: Cytotoxic activity against human tumor Ovcar-3 cell line. Format: functional, cell-based. The method in brief:
as §2

Test [12] in a line: Cytotoxic activity against human tumor NCI-H295 cell line. Format: functional, cell-based. The method in brief: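 Grown in RPMI with 2% FBS, insulin-transferrin-selenium and penicillin/streptomycin. MTT read-out: 10⁴ cells/well, compound 0.01–100 µM final added after 24 h, 72 h exposure. MTT for 4 h, solubilised in SDS/HCl for 18 h at 37 °C, absorbance at 550 nm. IC50 is the concentration cutting absorbance 50% versus control, from 6–8 replicate wells over two or more independent experiments.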

Test [13] is described as follows: Cytotoxic activity against human tumor PLC/PRF/5 cell line. Format: functional. The method in brief: as §1
A short description of test [14]: Cytotoxic activity against human tumor Mia Paca 2 cell line. Format: functional, cell-based. The method in brief: as §2

SMILES strings stand for the structures. Where a name gives a salt, the structure may show the parent alone.

One may read the IC50 as the concentration that gives 50% inhibition.

With `COc1cccc(-c2cc(O)c3ccc4[nH]ccc4c3n2)c1`, the concentration for half-maximal inhibition (IC50) in test [1] (Homo sapiens, SW13) was 0.7 µM; in test [2] (Homo sapiens, ARO), 4 µM; in [3], 100 µM; in test [4] it was > 100 µM; in test [5] (Homo sapiens, C8305) it was 10 µM; in [6], 50 µM. Further, the half-inhibitory concentration (IC50) in test [7] (Homo sapiens, MCF7) is 1 µM; in test [8], 2 µM; in test [9] (Homo sapiens, HepG2) it was 2 µM; in [10] (Homo sapiens, IGROV-1), 3 µM; in [11] (Homo sapiens, OVCAR-3) it was 1 µM; in test [12] (Homo sapiens, NCI-H295) it was 3 µM. Besides, the IC50 in [13] (Homo sapiens, PLC-PRF-5) was 7 µM; in [14], 5 µM.
Consider `Cn1ccc2c3nc(-c4ccccc4)cc(O)c3ccc21`, for which the IC50 in [1] (Homo sapiens, SW13) was 0.9 µM; in [2] (Homo sapiens, ARO) it was 5 µM; in [3], 100 µM; in [4], > 100 µM; in test [5] (Homo sapiens, C8305), 10 µM; in [6], 50 µM. In addition, the IC50 in test [7] (Homo sapiens, MCF7) worked out at 4 µM; in [8], 1 µM; in test [9] (Homo sapiens, HepG2) it was 1 µM; in [10] (Homo sapiens, IGROV-1), 3 µM; in test [11] (Homo sapiens, OVCAR-3) it was 2 µM; in test [12] (Homo sapiens, NCI-H295) it was 2 µM. In addition, the IC50 was 7 µM in test [13] (Homo sapiens, PLC-PRF-5) and 8 µM in [14].
Turning to `Oc1cc(-c2ccccc2)nc2c1ccc1[nH]ccc12`, the IC50 was found to be 3 µM in test [1] (Homo sapiens, SW13); 8 µM in test [2] (Homo sapiens, ARO); 100 µM in test [3]; 100 µM in [4]; 10 µM in test [5] (Homo sapiens, C8305); 60 µM in [6]. Also, the IC50 in test [7] (Homo sapiens, MCF7) was 4 µM; in test [8], 4 µM; in test [9] (Homo sapiens, HepG2) it was 4 µM; in test [10] (Homo sapiens, IGROV-1), 5 µM; in test [11] (Homo sapiens, OVCAR-3) it was 2 µM; in test [12] (Homo sapiens, NCI-H295), 8 µM. The IC50 in [13] (Homo sapiens, PLC-PRF-5) was 8 µM; in test [14] it was 4 µM.
Regarding `Oc1ccnc2c1ccc1[nH]ccc12`, the IC50 in test [1] (Homo sapiens, SW13) was > 100 µM; in test [2] (Homo sapiens, ARO), > 100 µM; in test [3], > 100 µM; in test [4], > 100 µM; in test [5] (Homo sapiens, C8305) it was > 100 µM; in [6], > 100 µM. Besides, the IC50 in test [7] (Homo sapiens, MCF7) is > 100 µM; in test [8], > 100 µM; in [9] (Homo sapiens, HepG2) it was > 100 µM; in test [10] (Homo sapiens, IGROV-1), > 100 µM; in test [11] (Homo sapiens, OVCAR-3), > 100 µM; in [12] (Homo sapiens, NCI-H295), > 100 µM. The IC50 in [13] (Homo sapiens, PLC-PRF-5) was > 100 µM; in [14], > 100 µM.
For `Oc1cc(-c2cccs2)nc2c1ccc1[nH]ccc12`, the IC50 in test [1] (Homo sapiens, SW13) was 50 µM; in [2] (Homo sapiens, ARO), 80 µM; in [3], 100 µM; in [4], > 100 µM; in [5] (Homo sapiens, C8305) it was 100 µM; in [6] it was > 100 µM. The IC50 in [7] (Homo sapiens, MCF7) is 30 µM; in test [8], 50 µM; in test [9] (Homo sapiens, HepG2), 10 µM; in [10] (Homo sapiens, IGROV-1) it was 15 µM; in test [11] (Homo sapiens, OVCAR-3) it was 20 µM; in test [12] (Homo sapiens, NCI-H295) it was 40 µM. Further, the IC50 was 80 µM in test [13] (Homo sapiens, PLC-PRF-5) and > 100 µM in test [14].
On to `Nc1cccc(-c2cc(O)c3ccc4[nH]ccc4c3n2)c1` [listing 1 of 2 here], for which the IC50 in test [1] (sw 13) is 10 µM; in [2] (Homo sapiens, ARO), 70 µM; in test [3], > 100 µM; in test [4], > 100 µM; in test [5] (Homo sapiens, C8305) it was 80 µM; in [6] it was > 100 µM. The IC50 was 50 µM in test [7] (Homo sapiens, MCF7); > 100 µM in test [8]; 50 µM in [9] (Homo sapiens, HepG2); 30 µM in test [10] (igrov-1); 30 µM in [11] (ovcar-3); 50 µM in test [12] (Homo sapiens, NCI-H295). Further, the IC50 was 50 µM in test [13] (Homo sapiens, PLC-PRF-5) and > 100 µM in test [14].
For `O=[N+]([O-])c1ccc(-c2cc(O)c3ccc4[nH]ccc4c3n2)cc1`, the IC50 in [1] (Homo sapiens, SW13) is 50 µM; in test [2] (Homo sapiens, ARO), > 100 µM; in test [3], > 100 µM; in [4] it was > 100 µM; in test [5] (Homo sapiens, C8305), > 100 µM; in test [6], > 100 µM. Further, the IC50 was found to be 60 µM in [7] (Homo sapiens, MCF7); 30 µM in test [8]; 100 µM in [9] (Homo sapiens, HepG2); 60 µM in test [10] (Homo sapiens, IGROV-1); 50 µM in [11] (Homo sapiens, OVCAR-3); 80 µM in test [12] (Homo sapiens, NCI-H295). The IC50 in [13] (Homo sapiens, PLC-PRF-5) was > 100 µM; in [14], > 100 µM.
In the case of `O=[N+]([O-])c1cccc(-c2cc(O)c3ccc4[nH]ccc4c3n2)c1`, the IC50 in test [1] (Homo sapiens, SW13) was 60 µM; in test [2] (Homo sapiens, ARO) it was 80 µM; in test [3], > 100 µM; in [4] it was > 100 µM; in test [5] (Homo sapiens, C8305), > 100 µM; in [6], > 100 µM. Also, the IC50 in [7] (Homo sapiens, MCF7) is 70 µM; in test [8], 50 µM; in test [9] (Homo sapiens, HepG2), > 100 µM; in test [10] (Homo sapiens, IGROV-1) it was 80 µM; in test [11] (Homo sapiens, OVCAR-3) it was 50 µM; in test [12] (Homo sapiens, NCI-H295) it was 60 µM. The IC50 was > 100 µM in [13] (Homo sapiens, PLC-PRF-5) and > 100 µM in [14].
As to `Cc1cc(O)c2ccc3[nH]ccc3c2n1`, the IC50 in [1] (Homo sapiens, SW13) was > 100 µM; in test [2] (Homo sapiens, ARO), > 100 µM; in [3], > 100 µM; in test [4], > 100 µM; in test [5] (Homo sapiens, C8305), > 100 µM; in test [6], > 100 µM. In addition, the concentration for half-maximal inhibition (IC50) in test [7] (Homo sapiens, MCF7) is > 100 µM; in test [8], > 100 µM; in test [9] (Homo sapiens, HepG2), > 100 µM; in test [10] (Homo sapiens, IGROV-1), > 100 µM; in test [11] (Homo sapiens, OVCAR-3) it was > 100 µM; in test [12] (Homo sapiens, NCI-H295), > 100 µM. For the same compound, the IC50 in test [13] (Homo sapiens, PLC-PRF-5) is > 100 µM; in test [14], > 100 µM.
Consider `Nc1cccc(-c2cc(O)c3ccc4[nH]ccc4c3n2)c1` [listing 2 of 2 here], for which the IC50 in [1] (sw 13), in test [2] (aro), in test [5] (c8305), in test [7] (mcf7), in test [9] (hepg2) and in test [10] (igrov-1) was > 100 µM throughout. Besides, the IC50 in [11] (ovcar-3), in test [12] (nci-h295) and in [13] was > 100 µM throughout.
For the compound `CC[C@]1(O)C[C@H]2CN(CCc3c([nH]c4ccccc34)[C@@](C(=O)OC)(c3cc4c(cc3OC)N(C=O)[C@H]3[C@@](O)(C(=O)OC)[C@H](OC(C)=O)[C@]5(CC)C=CCN6CC[C@]43[C@@H]65)C2)C1` [VINCRISTINE SULFATE], the IC50 in test [1] (Homo sapiens, SW13) is 0.001 µM; in [2] (Homo sapiens, ARO), < 0.0001 µM; in test [3] it was 0.1 µM; in [4] it was > 100 µM; in test [5] (Homo sapiens, C8305) it was 0.1 µM; in test [6], 0.1 µM. The IC50 in test [7] (Homo sapiens, MCF7) was 0.01 µM; in test [8], 0.1 µM; in [9] (Homo sapiens, HepG2) it was 0.1 µM; in test [10] (Homo sapiens, IGROV-1), 0.01 µM; in test [11] (Homo sapiens, OVCAR-3), 0.01 µM; in test [12] (Homo sapiens, NCI-H295) it was 0.1 µM. Besides, the half-inhibitory concentration (IC50) in test [13] (Homo sapiens, PLC-PRF-5) stood at 0.1 µM; in test [14] it was 0.01 µM.
